Laboratory results: ChEMBL document CHEMBL3286172, “Exploring the role of 2-chloro-6-fluoro substitution in 2-alkylthio-6-benzyl-5-alkylpyrimidin-4(3H)-ones: effects in HIV-1-infected cells and in HIV-1 reverse transcriptase enzymes” (J Med Chem, 2014)

What was measured:
[1] = test system: Human immunodeficiency virus 1; experiment: Antiviral activity against HIV-1 harboring NNTRI-resistant reverse transcriptase K103N mutant infected in human MT4 cells assessed as inhibition of virus-induced cytopathic effect by MTT method; assay type: functional, organism-based; details: Human immunodeficiency virus 1, MT4
[2] = test system: Human immunodeficiency virus 1; experiment: Fold resistance, ratio of EC50 for HIV-1 harboring NNTRI-resistant reverse transcriptase Y181C mutant infected in human MT4 cells to EC50 for wild type HIV-1 NL4-3 infected in human MT4 cells; assay type: functional
In short: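 MT-4 cells infected with HIV-1 mutant (K103N or Y181C) or wild-type NL4-3, with drug present. […] Fold resistance is the mutant EC50 divided by the wild-type NL4-3 EC50. EC50 values are means of at least two experiments.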

[3] = test system: Human immunodeficiency virus 1; experiment: Antiviral activity against wild type HIV-1 NL4-3 infected in human MT4 cells assessed as inhibition of virus-induced cytopathic effect by MTT method; assay type: functional, organism-based; details: Human immunodeficiency virus 1, NL4-3, MT4
In short: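 MT-4 lymphoid cells infected with wild-type HIV-1 NL4-3 while exposed to a range of drug concentrations. Viable cells counted by tetrazolium (MTT) colorimetry at day 5 post-infection. Means of at least two experiments.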

[4] = test system: Human immunodeficiency virus 1; experiment: Fold resistance, ratio of ID50 for HIV-1 recombinant NNTRI-resistant reverse transcriptase L100I mutant to ID50 for wild type HIV-1 recombinant reverse transcriptase
In short: (§1)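 Recombinant wt or mutant HIV-1 RT, purified to >95%, at 2-4 nM. RNA-dependent DNA polymerase activity with 0.5 µg poly(rA)/oligo(dT)10:1 (0.3 µM 3'-OH ends), 10 µM [3H]-dTTP and 8% final DMSO. Incorporation was sampled at 2-min intervals. ID50 came from fitting to a fully non-competitive model. Ratio is ID50 mutant/ID50 wt. Means of at least three experiments.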

[5] = test system: Human immunodeficiency virus 1; experiment: Antiviral activity against HIV-1 harboring NNTRI-resistant reverse transcriptase Y188L mutant infected in human MT4 cells assessed as inhibition of virus-induced cytopathic effect by MTT method; assay type: functional, organism-based; details: Human immunodeficiency virus 1, MT4
In short: (§2)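 MT-4 lymphoid cells infected with HIV-1 carrying RT K103N, Y181C or Y188L, with a range of drug concentrations present. Viable cells counted by MTT colorimetric assay at day 5 post-infection. […] Highest concentration tested was limited by precipitation in culture medium. Means of at least two experiments.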

[6] = Selectivity index, ratio of CC50 for human MT4 cells to EC50 for wild type HIV-1 NL4-3 infected in human MT4 cells; assay type: toxicity, cell-based; details: read-out: Ratio CC50/EC50
In short: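 Ratio of CC50 to EC50, both from MTT readings in MT-4 cells at day 5. CC50 was taken in mock-infected cells and EC50 in cells infected with wild-type NL4-3. Values are means of at least two experiments.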

[7] = test system: Human immunodeficiency virus 1; experiment: Fold resistance, ratio of EC50 for HIV-1 harboring NNTRI-resistant reverse transcriptase K103N mutant infected in human MT4 cells to EC50 for wild type HIV-1 NL4-3 infected in human MT4 cells; assay type: functional
[8] = test system: Human immunodeficiency virus 1; experiment: Fold resistance, ratio of EC50 for HIV-1 harboring NNTRI-resistant reverse transcriptase Y188L mutant infected in human MT4 cells to EC50 for wild type HIV-1 NL4-3 infected in human MT4 cells; assay type: functional
In short: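 HIV-1 NL4-3 (wt) or Y188L mutant infection of MT-4 cells across a range of drug concentrations. Viable cells were counted by MTT at day 5 post-infection. […] Fold resistance is mutant EC50 over wt EC50. Means of at least two experiments.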

[9] = test system: Human immunodeficiency virus 1; experiment: Fold resistance, ratio of ID50 for HIV-1 recombinant NNTRI-resistant reverse transcriptase K103N mutant to ID50 for wild type HIV-1 recombinant reverse transcriptase; in short: as §1
[10] = test system: Human immunodeficiency virus 1; experiment: Fold resistance, ratio of ID50 for HIV-1 recombinant NNTRI-resistant reverse transcriptase Y181I mutant to ID50 for wild type HIV-1 recombinant reverse transcriptase
In short: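 RNA-dependent DNA polymerase activity with 0.5 µg poly(rA)/oligo(dT)10:1 (0.3 µM 3'-OH ends), 10 µM [3H]-dTTP and 8% final DMSO. Incorporation was sampled at 2-min intervals. ID50 came from fitting to a fully non-competitive model. Means of at least three experiments.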

[11] = Cytotoxicity against human MT4 cells assessed as induction of cell death by MTT method; assay type: cell-based
In short: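 Mock-infected MT-4 cells exposed to a range of drug concentrations. Viability read by MTT colorimetry at day 5. […] Top concentration was limited where compound precipitated in the culture medium. Means of at least two experiments.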

[12] = test system: Human immunodeficiency virus 1; experiment: Antiviral activity against HIV-1 harboring NNTRI-resistant reverse transcriptase Y181C mutant infected in human MT4 cells assessed as inhibition of virus-induced cytopathic effect by MTT method; assay type: functional, organism-based; details: Human immunodeficiency virus 1, MT4; in short: as §2
[13] = test system: Human immunodeficiency virus type 1 reverse transcriptase (Human immunodeficiency virus 1), Q72547 [L100I]
[14] = test system: Human immunodeficiency virus type 1 reverse transcriptase (Human immunodeficiency virus 1), Q72547 [K103N]
[15] = biological target: Human immunodeficiency virus type 1 reverse transcriptase (Human immunodeficiency virus 1) (UniProt Q72547)

| Structure (SMILES) | EC50 [1] [nM] | Ratio EC50 [2] | EC50 [3] [nM] | Ratio [4] | EC50 [5] [nM] | selectivity ratio [6] | Ratio EC50 [7] | Ratio EC50 [8] | Ratio [9] | Ratio [10] | CC50 [11] [nM] | EC50 [12] [nM] | ID50 [13] [nM] | ID50 [14] [nM] | ID50 [15] [nM] |
| --- | --- | --- | --- | --- | --- | --- | --- | --- | --- | --- | --- | --- | --- | --- | --- |
| CC[C@@H](C)Sc1nc([C@H](C)c2c(F)cccc2Cl)cc(=O)[nH]1 | 200 | 1924 | 0.3 | 18 | 860 | > 103000 | 610 | 2859 | 488 | 3750 | > 31000 | 580 | – | – | – |
| CC[C@@H](C)Sc1nc([C@@H](C)c2c(F)cccc2Cl)cc(=O)[nH]1 | 5560 | 281 | 47 | 4 | > 51600 | > 1110 | 118 | – | 365 | – | > 52000 | 13200 | – | – | – |
| CCC(c1nc(SC(C)C)[nH]c(=O)c1C)c1c(F)cccc1F (racemic) | 530 | 187 | 4 | – | 270 | > 7500 | 132 | 67 | – | – | > 30000 | 750 | 210 | 310 | 4 |
| CCC(C)Sc1nc(C(CC)c2c(F)cccc2F)c(C)c(=O)[nH]1 (racemic) | 200 | 375 | 0.8 | – | 900 | > 3750 | 250 | 1125 | – | – | > 3000 | 300 | 48 | 140 | 6 |
| CCC(c1nc(SC2CCCC2)[nH]c(=O)c1C)c1c(F)cccc1F (racemic) | 1000 | 100 | 11 | – | 1600 | 2730 | 91 | 145 | – | – | 30000 | 1100 | 110 | 380 | 5 |
| CC(C)Sc1nc(C(C)c2c(F)cccc2Cl)cc(=O)[nH]1 (racemic) | 1100 | 3750 | 2 | – | 30700 | > 37500 | 550 | 15350 | – | – | > 75000 | 7500 | 340 | 1300 | 8 |
| CCCSc1nc(C(C)c2c(F)cccc2Cl)cc(=O)[nH]1 (racemic) | 890 | 767 | 3 | – | 7900 | > 25000 | 297 | 2633 | – | – | > 75000 | 2300 | 500 | 1300 | 8 |
| CCC(C)Sc1nc(C(C)c2c(F)cccc2Cl)cc(=O)[nH]1 (racemic) | 1000 | 3600 | 1 | 25 | 7500 | > 73000 | 1000 | 7500 | 375 | 2640 | > 73000 | 3600 | – | – | – |
| CCCSc1nc(C(CC)c2c(F)cccc2Cl)c(C)c(=O)[nH]1 (racemic) | 2100 | 108 | 26 | 48 | > 3000 | > 115 | 81 | – | 126 | 700 | > 3000 | 2800 | 240 | 630 | 5 |
| CCCCSc1nc(C(C)c2c(F)cccc2F)c(CC)c(=O)[nH]1 (racemic) | > 3000 | – | 57 | 93 | > 3000 | > 53 | – | – | 130 | 1000 | > 3000 | > 3000 | 280 | 390 | 3 |
| CCc1c(C(C)c2c(F)cccc2F)nc(SC2CCCC2)[nH]c1=O (racemic) | > 3000 | – | 160 | 65 | > 3000 | > 19 | – | – | 100 | 900 | > 3000 | > 3000 | 130 | 200 | 2 |
| CCCSc1nc(C(CC)c2c(F)cccc2F)c(C)c(=O)[nH]1 (racemic) | > 3000 | – | 12 | 37 | > 3000 | > 250 | – | – | 70 | 600 | > 3000 | > 3000 | 220 | 420 | 6 |
| CC[C@H](C)Sc1nc([C@H](C)c2c(F)cccc2Cl)cc(=O)[nH]1 (racemic) | 1220 | 113 | 11 | 24 | 7400 | > 3540 | 111 | 673 | 229 | – | > 39000 | 1240 | – | – | – |
